The list is a sample of the results.
Apaf1 activ: human Apaf-1 activation. AID 489031. Apaf-1 apoptosome caspase-3 activation, DEVD-Rh110 fluorescence; hits give low values. activity change, negative = activation, % at 20 µM. 0.31% of 330,000 active. O14727;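 active = activity change at or below -40% at 20 µM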
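Assay system – biochemical Apaf-1 apoptosome reconstitution · Medium – 20 mM HEPES buffer, pH 7.5, containing CHAPS and BSA · Incubation – 30 min preincubation, 50 min reaction, room temperature · Measured by – Caspase-3-released Rh110 fluorescence, 540 nm emission, 480 nm excitation · Read-out – Caspase-3 cleavage activity downstream of Apaf-1 activation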
Large screens that a line does not name were inactive.

O=C(Nc1nc2c(Cl)cccc2s1)c1ccc([N+](=O)[O-])o1	Apaf1 activ -120
CN1CCC[C@H]1c1cccnc1	none
Cc1ccc(S(=O)(=O)N2CCN(c3ccc([N+](=O)[O-])c4cccnc34)CC2)cc1	none
C[C@H](CO)N1C[C@H](C)[C@@H](CN(C)CC2CCCCC2)Oc2c(NC(=O)CCC(F)(F)F)cccc2C1=O	none
Cc1ccc2[nH]c3c(c2c1)CN(C(=O)CN1CCCc2ccccc21)CC3	none
CSc1ccc(/C=N/NC(=O)CNc2cccc3ccccc23)cc1	none
C#CCOCCOCCOCCNc1nc(N2CCN(C(=O)CCCCCCCCCCNC(=O)[C@@H](CCSC)n3cc(CCO)nn3)CC2)nc(N2CCN(C(=O)CCCCCCCCCCNC(=O)[C@H](CCCN=C(N)N)n3cc(C[C@@H](C)CC)nn3)CC2)n1	none
CCCCc1cc(=O)oc2cc(OCC(=O)NCCN3CCOCC3)c(Cl)cc12	none
N#CC1=C(N)Oc2n[nH]c(-c3cccs3)c2C1c1ccsc1 (stereo not drawn)	none
C#CCOCCOCCOCCNc1nc(N2CCN(C(=O)C([C@@H](C)O)n3cc([C@@H](N)CCCCN)nn3)CC2)nc(N2CCN(C(=O)[C@H](CO)n3cc([C@@H](N)C(C)C)nn3)CC2)n1 (stereo partly drawn)	none
CC(C)(C)NS(=O)(=O)c1ccc(CCC(=O)O)cc1	Apaf1 activ -99.4
CCN(c1ccccc1)c1cc2ccccc2c(=O)[nH]1	none
Cc1ccc(NC(=O)CSc2nc3ccccc3c(=O)n2CCCN2CCCCC2)cc1C	none
CCN(CC)c1ccc(/C=C/c2nc3ccccc3s2)cc1	Apaf1 activ -305
COc1ccc(NC2=C(NCCO)C(=O)c3ccccc3C2=O)cc1	none
CCN(CC)c1ccc(N=Cc2ccc([N+](=O)[O-])o2)cc1	none
Oc1cc(NCCc2cccnc2)cc2cccnc12	none
Cc1[nH][nH]c(=O)c1C(c1ccc(-c2cccc(C(=O)O)c2)o1)c1c(C)[nH][nH]c1=O	none
O=C(Nc1ccncc1)c1cc(-c2cccc(Br)c2)nc2ccccc12	none
Oc1ccc(C[C@H]2CNCCN2CCCCC2CCCCC2)cc1	none
NC(=O)c1ccc(N=C2C(=O)Nc3ccc([N+](=O)[O-])cc32)cc1	none
O=c1[nH]nc(-c2ccc(OCc3ccc(Cl)cc3Cl)cc2)o1	Apaf1 activ -54
Oc1ccc(NCc2ccccc2OCc2ccccc2)cc1	none
CC(C)[C@H](CN1CCC[C@H]1CN1C(N)=NC[C@@H]1Cc1ccccc1)N1C[C@@H](Cc2ccccc2)N(CCc2ccc(Cl)c(Cl)c2)C1=N	none
N/C(=N\OC(=O)c1ccc(Cl)cc1Cl)c1cccnc1	none
O=S(=O)(c1cccc2cccnc12)N1CCCCC1	Apaf1 activ -43.7
CN(C)c1cc(Cl)c2nonc2c1N	none
CC(CS(=O)(=O)c1ccc2c(c1)NC(=O)CS2)C(=O)NCc1ccccc1Cl (stereo not drawn)	Apaf1 activ -158.0
COc1ccc2ccccc2c1C1CC(=O)N2CN(C)CSC2=C1C#N (stereo not drawn)	none
COc1ccc(N/C=C2\CCc3ccccc3C2=O)cc1	none
CCCCc1oc2ccccc2c1C(=O)c1cc(I)c(OCCN(CC)CC)c(I)c1	none
CN(C)c1cccc2c1c(NC(=O)c1ccc(F)cc1)nn2C	none
CCOc1cc(CNc2ccc(O)cc2)ccc1OCc1ccc(Cl)cc1Cl	none
CC1CCN(S(=O)(=O)c2ccc3c4c2CC(=O)N4CC(C)S3)CC1 (stereo not drawn)	none
N#Cc1c(N)n(CCOC(=O)c2cccc(Br)c2)c2nc3ccccc3nc12	none
O=C1Cc2cc(S(=O)(=O)N3CCNCC3)ccc2N1	none
CCOc1cc(/C=C2\C(=O)N(c3nc(-c4ccc(Br)cc4)cs3)N=C2c2ccccc2)ccc1O	none
COc1ccc(C[C@H]2CN3C(=NC[C@@H]3Cc3ccccc3)N2C[C@H](C)NC(=O)CCC2CCCCC2)cc1	none
CCC(C)Nc1ccc(NC(C)CC)cc1 (stereo not drawn)	none
CC(=O)N1CCN(c2ccc(NCc3ccc(-c4cccc(Cl)c4)o3)cc2)CC1	none
Cc1c(/C=N/Nc2nc3ccccc3[nH]2)c2ccccc2n1C	none
COc1ccc(S(=O)(=O)N2CCN(c3ccc4nnc(-c5ccccc5)n4n3)CC2)cc1	none
O=C(CCS(=O)(=O)c1ccc(Br)cc1)N1CCCCCC1	Apaf1 activ -283
